Only some compounds are listed: those with a hit (about 2.9% of all), similar ones and a draw of the others.
OX1R antag-1 – human HCRTR1 antagonism; CHO/OX1R cells, Fluo-8 calcium fluorescence, orexin A; inhibition, % at 5 µM; 330,000 compounds, 0.43% hits;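 active means inhibition above its plate's threshold, mean inhibition of all tested compounds on the plate plus 3 SD, cut at about 37% in these data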;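 further: 0% = orexin A challenge wells and 100% = SB-334867-A antagonist wells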
Target sequence (O43613 whole entry, looked up): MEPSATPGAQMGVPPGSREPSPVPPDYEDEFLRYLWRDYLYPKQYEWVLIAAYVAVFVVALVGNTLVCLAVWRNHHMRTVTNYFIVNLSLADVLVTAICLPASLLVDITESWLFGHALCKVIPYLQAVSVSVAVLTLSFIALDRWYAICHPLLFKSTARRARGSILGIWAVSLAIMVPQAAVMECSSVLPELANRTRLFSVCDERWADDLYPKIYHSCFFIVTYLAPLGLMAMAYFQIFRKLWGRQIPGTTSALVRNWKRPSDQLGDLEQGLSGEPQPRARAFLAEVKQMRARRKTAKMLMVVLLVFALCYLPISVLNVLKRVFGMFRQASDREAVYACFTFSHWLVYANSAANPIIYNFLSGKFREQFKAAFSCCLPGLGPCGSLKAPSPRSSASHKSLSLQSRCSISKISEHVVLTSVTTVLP
CHO-K1 Ca antag – nonselective inhibitor or artifact in parental CHO-K1 cells; 360,000 compounds, 0.6% hits; inhibition, % at 3 µM; AID 602250; ATP-induced calcium, Fluo-8 fluorescence;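 active means inhibition above a per-plate cutoff, the plate's mean sample inhibition plus 3 SD, cut at about 24% in these data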;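 further: 0% = DMSO plus EC80 ATP and 100% = DMSO alone without ATP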
OX1R antag-2 – blocks the human orexin 1 receptor; O43613; OX1R-expressing cells, FRET antagonist read-out; inhibition, % at 6.6 µM; 330,000 compounds, 1.8% hits; in the data active means inhibition mostly above about 38%, no sharp cut-off; inactive means mostly below about 40%;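 further: 0% = agonist challenge alone and 100% = reference antagonist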
M1 PAM parental – nonselective activator or artifact in parental CHO-K1 calcium assay. ATP EC20, Fluo-8 calcium fluorescence; 0% at ATP EC20, 100% at ATP max. activation, % at 3 µM. 360,000 compounds, 0.02% hits. AID 602247;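 active means activation above the run cutoff, the mean activation of all test compounds plus 3 SD, cut at about 40% in these data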;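 further: peak over basal fluorescence ratio in a 140 s read after ATP addition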
CHO-K1 Ca ag – M1 agonist counterscreen hit in parental CHO-K1 cells; activation, % at 3 µM; 360,000 compounds, 0.48% hits; Fluo-8 calcium fluorescence; scaled to maximal ATP response, vehicle zero; AID 602248; in the data active means activation above about 15%;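 further: untransfected CHO-K1 host cells lacking M1 receptor as counterscreen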
CHO parental Ca – signal in parental CHO cells, OX1R antagonist counter-screen | parental CHO-K1, ATP-induced calcium, Fluo-8 fluorescence | 330,000 compounds, 0.63% hits | AID 463079 | inhibition, % at 5.6 µM;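 active means inhibition above that plate's mean sample inhibition plus 3 SD, cut at about 26% in these data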;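 further: 0% = ATP-challenged DMSO wells and 100% = DMSO wells without ATP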
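Assay system: untransfected parental CHO cell line. Also added: ATP agonist challenge. Dosing: one dose, 5.6 µM nominal. Measured by: Fluo-8 fluorescence. Read-out: % inhibition. Benchmarks: ATP wells versus no-ATP DMSO wells. Repeats: no replicates.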
* = called active by the depositor; x = not tested or not shown.

SMILES	OX1R antag-1	CHO-K1 Ca antag	OX1R antag-2	M1 PAM parental	CHO-K1 Ca ag	CHO parental Ca
COc1ccc(NC(=O)Cn2nnc(-c3ccccc3NC(=O)c3cccs3)n2)cc1	-22	6	10	13	0	-3
Oc1ccc(Br)cc1/C=N/NC(=S)NCCc1ccccc1	7	-6	17	9	1	34*
O=C(Nc1ccccn1)c1ccc2ccccc2c1O	-5	8	7	-3	0	-16
CCOCCCn1c(=NC(C)=O)c(C#N)cc2c(=O)n3ccccc3nc21	1	-3	40*	18	1	1
CCOC(=O)c1nc(Nc2ccc(N3CCC(C)CC3)cc2)c2ccccc2n1	-54	-6	16	8	2	-13
O=C(CCCc1ccccc1)NCCS(=O)(=O)N1CCN(c2ccc(F)cc2)CC1	-38	-2	12	-20	2	-14
CCN(C(=O)CSc1nnc(SC(C)C)s1)C1CCS(=O)(=O)C1 (centres undefined)	-13	-18	3	18	2	-17
CCc1ccc([C@@H]2CC=C(C(=O)O)[C@H](c3ccccc3F)N2S(=O)(=O)c2ccc(C)cc2)cc1	-7	-3	60*	-15	0	-19
COc1cccc(/C=N/Nc2nc3ccccc3n3cnnc23)c1	10	14	36	-12	1	-12
COc1ccc(NC(=O)C(=O)NCC2CCCN2S(=O)(=O)c2cc(C)ccc2C)cc1 (centres undefined)	-33	52*	9	12	0	-2
CCOC(=O)N1CCN(C(=O)c2cc(S(=O)(=O)N3CCCC3)cn2C)CC1	-23	-7	3	20	0	-6
CCN(CC)CC(C)(C)C(=O)/C=C/c1ccc(/C=C/C(=O)C(C)(C)CN(CC)CC)cc1	x	25*	x	-9	0	x
CCOc1ccccc1CNc1ncnc2ccc(-c3c(C)noc3C)cc12	34	14	33*	-14	9	4
O=C(N/N=C/c1cc(Cl)cc([N+](=O)[O-])c1O)C1CC1	-13	-6	54	18	-1	-4
CCN(CC)CCOC(=O)/C=C/c1ccccc1	3	15	11	-25	0	3
COc1cccc(-c2c(C(=O)N/N=C(\C)c3ccc(Cl)s3)nnn2-c2nonc2N)c1	1	-3	13	7	2	5
COc1ccc(C(CNC(=O)c2oc3ccc(OC)cc3c2C)N2CCCC2)cc1 (centres undefined)	-35	30*	12	-30	0	-22
COc1cc(C(=O)N/N=C/c2ccc3c(c2)c2ccccc2n3C)ccc1O	x	2	x	-1	1	x
COC(=O)C1=C(O)/C(=C/c2cccc(OC)c2O)N=C1C	-16	-10	63*	22	1	14
O=S(=O)(/N=C(/NC(=S)Nc1ccccc1)c1ccccc1)c1ccc(Cl)cc1	-9	2	5	11	0	16
CCOc1ccc(N2C(=O)CC(N(Cc3ccco3)C(=O)CCC(=O)O)C2=O)cc1 (centres undefined)	2	-10	18	19	1	-8
C(=N\Nc1nc2ccccc2s1)/c1ccccn1	-3	x	60*	x	x	6
COc1ccc2oc(C(=O)OC(C)C(=O)NCc3ccccc3)c(C)c2c1 (centres undefined)	-33	22	6	-14	3	-35
O=[N+]([O-])c1cc(/C=N/N2CCCCC2)ccc1Cl	-21	-11	14	13	2	-2
O=C(CCN1C(=O)/C(=C/c2ccc3c(c2)OCO3)SC1=S)Nc1cccc(C(=O)O)c1	-5	-3	10	14	2	4
SMILES	OX1R antag-1	CHO-K1 Ca antag	OX1R antag-2	M1 PAM parental	CHO-K1 Ca ag	CHO parental Ca
Cc1ccc(Cl)cc1NC(C#N)c1ccccc1 (centres undefined)	-24	-12	5	23	1	-2
Cc1ccc(OCC(=O)NNC(=O)c2cc3ccccc3o2)cc1C	-5	-10	6	12	0	49*
Cc1ccc(C(C(=O)NC2CCCCC2)N(Cc2ccccc2)C(=O)Cc2c[nH]c3ccccc23)o1 (centres undefined)	-23	5	17	19	19*	-32
Cc1ccc(S(=O)(=O)N2CCOCC2)c2nsnc12	-1	-4	41*	11	0	-11
Brc1ccc(N/N=C(/N=Nc2nn[nH]n2)c2ccccc2)cc1	-9	-14	47*	14	0	-8
COc1ccc(C)c2sc(N3CCCC3)nc12	13	-1	14	-1	0	-6
COc1ccc(OC)c(S(=O)(=O)N2CCN(c3ncccn3)CC2)c1	-7	-17	5	12	3	-8
COc1ccc(Cl)c(OC)c1C(=O)NC(=O)Nc1c(F)cc(F)cc1F	-21	-11	9	14	0	2
O=C(NN=C1c2ccccc2-c2ccccc21)c1ccccc1	-24	-4	34	4	0	-24
CCCCN1C(=O)/C(=C/C=C2\Oc3ccccc3N2CC)SC1=S	x	22	x	2	15*	x
CC(C)=C(C#N)c1nc2ccccc2s1	74*	2	9	14	6	50*
Cn1c(CSc2nc3ccccc3s2)nc2ccccc21	-13	5	41*	12	5	-15
COc1ccc(CNC(=O)C2CCCN2CCc2ccccc2)cc1OC (centres undefined)	-21	-20	11	11	17*	-23
O=C1NC2(Nc3ccccc31)C(=O)Nc1ccc(Br)cc12 (centres undefined)	-5	2	18	1	2	7
O=C(O)CCC(=O)N1c2ccccc2NC2=C(C(=O)CC(c3ccc(F)cc3)C2)C1c1ccc([N+](=O)[O-])o1 (centres undefined)	-20	25*	32	-18	0	-16
O=C1NCCN1CCNc1nc(NCc2ccccc2)nc2ccsc12	x	27*	x	-13	32*	x
COc1ccc(N2C(=O)CC(N3CCN(S(=O)(=O)c4cc(C)ccc4C)CC3)C2=O)cc1 (centres undefined)	-20	12	2	2	16*	-20
Cc1c([N+](=O)[O-])cnc(Sc2ccccc2)c1[N+](=O)[O-]	-32	-19	36	6	-1	-13
Cn1cccc1C(=O)NC(=O)COC(=O)c1ccccc1O	-10	4	9	5	1	-5
O=C(NCCN1CCN(C(=O)c2ccc([N+](=O)[O-])cc2)CC1)C(=O)Nc1ccc(F)cc1	-17	-6	18	15	1	-1
CCOC(=O)c1c(C)[nH]c(C(=O)COC(=O)c2ccccc2NC(=O)c2ccco2)c1C	-41	32*	21	-10	0	-24
C(#CCN1CCCC1)CC(c1ccccc1)c1ccccc1	-18	-8	13	3	7	-17
